# Screening data deposited in PubChem by SRMLSC.
# Shown is part of a subset that was picked to be rich in hits.
# BB579 growth dn – growth inhibitors of yeast BB579 in restrictive medium, primary screen, yeast lifespan-shortening project, S. cerevisiae; OD615, 48 h; inhibition, % at 10 µM; 140,000 tested, 0.51% active;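 active = inhibition above a set limit, 3 SD over the mean compound inhibition, cut at about 44% in these data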
#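 Detection: OD615 turbidity measurement; Material: Saccharomyces cerevisiae DeaD strain BB579, replicative lifespan model yeast; Timing: 48 h exposure, 30 °C; Doses: single 10 µM dose; Medium: CSMM-D restrictive synthetic medium containing dextrose (glucose); Controls: amphotericin B at 10 µg/mL as positive control.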
# PostGolgi ctrl – growth inhibition of yeast control strain, primary screen, counter-screen for post-Golgi transport modulator project; efflux-deficient yeast background strain, growth absorbance A615, 16 h; inhibition, % at 10 µM; 98,000 tested, 5% active
# Yeast life ext – compounds extending yeast replicative lifespan, primary screen, S. cerevisiae, OD615. inhibition of the nicotinamide effect, % at 10 µM. S. cerevisiae growth with nicotinamide; deaD strain in restrictive glucose medium. 130,000 tested, 0.68% active;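 active = inhibition above a set limit, placed 3 SD over the median of all compounds, cut at about 26% in these data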;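 note: 0% = nicotinamide-treated wells and 100% = cells grown without nicotinamide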
#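 System: Modified budding yeast, DeaD strain | Buffer or medium: Restrictive glucose medium | Also added: 1.5 mM nicotinamide | Doses: 10 µM single point, 0.25% DMSO | Schedule: 48 h compound exposure at 30 °C, humidified | Detection: Absorbance at 615 nm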
# PostGolgi yeast – phenotypic screen on post-Golgi transport, primary screen. inhibition, % at 10 µM. 98,000 tested, 0.9% active. post-Golgi transport phenotypic cell assay;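 note: yeast cells grown in 1536-well plates; yeast grown about 18 h at 30C before absorbance read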
# An asterisk follows results filed as active; nt = no result given. Cut-off read from the data, not from the text of the source, unless noted: active = inhibition above about 30%; inactive = the rest.
SMILES,BB579 growth dn,PostGolgi ctrl,Yeast life ext,PostGolgi yeast
O=C(COc1cccc(OC(F)F)c1)Nc1ccc(SC(F)F)cc1,-74.1,30.8*,-14.5,-11.6
CC(C)Oc1ccc(CNC(=O)Cn2c(=O)oc3ccccc32)cc1,-32.3,7.6,-5.3,-2.0
COc1ccc(OC)c(C(=O)COC(=O)c2ccccc2O)c1,0.0,10.5,-18.6,-0.6
Cc1c2c(nc3ccccc13)OCC2,6.8,nt,-4.0,nt
CN(C)C(=O)c1ccccc1Sc1ccc(Cl)cc1Cl,-30.1,12.2,-5.1,-1.6
O=C(c1ccco1)N(CCC(c1ccccc1)c1ccco1)Cc1ccc(F)cc1 (configuration not stated),-23.4,39.8*,-6.2,-5.1
COc1ccc(CNc2nc3c(c(C(F)(F)F)n2)CCCCC3)cc1,-55.9,38.9*,-2.0,-5.7
O=C(NCc1ccc(F)cc1)C1CCC(=O)N1C1CCCCC1 (configuration not stated),-34.5,34.7*,-7.2,-3.3
O=C(CC1CCCC1)Nc1ccc2c(c1)CCC2,-15.8,-1.3,-19.0,-5.5
Cc1cc(C)n(CCOc2ccc(Cl)cc2Cl)n1,-4.5,35.0*,-16.5,10.5
Oc1cccc(-c2nc3ccc4ccccc4c3c3c2CCC3)c1,-22.9,44.2*,-16.4,54.5*
CCc1cc2c(=O)c(-c3nc4ccccc4n3C)c(C)oc2c(CN2CCN(C)CC2)c1O,-38.0,11.1,5.8,1.0
N#CCCn1c(SCC(=O)Nc2ccc(N3CCOCC3)cc2)nc2ccccc21,-33.2,nt,-3.6,nt
Cc1ccc(-c2nc(P(=O)(c3ccccc3)c3ccccc3)c(N3CCOCC3)o2)cc1,-23.9,nt,7.5,nt
CC(O)C1CCC2C3CC[C@H]4CC(O)CCC4(C)C3CC3(OCCO3)C12C (some centres not stated),-15.2,32.8*,7.6,11.4
COc1ccc(OCC(=O)NNc2c3ccccc3nc3ccccc23)cc1,-20.3,19.7,-5.5,24.8
CCn1cc(C(=O)NCc2ccc3c(c2)OCO3)c(=O)c2cc(F)c(N3CCN(C(=O)c4ccco4)CC3)cc21,-51.1,-0.5,-8.1,-6.6
CN(C)CC(=O)Nc1cc(C(F)(F)F)ccc1Cl,-13.1,8.2,-8.7,37.9*
CCOC(=O)Cn1c(=NC(=O)c2ccc([N+](=O)[O-])s2)sc2ccccc21,-39.2,nt,5.5,nt
O=C(Oc1cccc(Nc2ncnc3ccccc23)c1)c1ccccc1Cl,-51.4,69.4*,-2.0,-1.3
c1ccc2c(c1)ncn2-c1ccc(-c2ccnc(-c3ccncc3)n2)cc1,-7.1,72.0*,-28.6,98.4*
Cc1cc(/C=C2/C(=O)N(C)C(=S)N2C)c(C)n1C1CC1,-47.3,nt,-5.0,nt
Cc1ccccc1C1=NC(C(F)(F)F)(C(F)(F)F)c2c(n(C)c(=O)n(C)c2=O)N1,-28.3,nt,1.7,nt
C[C@]12CC[C@@H]3c4ccc(O)cc4CC[C@H]3[C@@H]1CC[C@@H]2OC(=O)CCC(=O)O,-61.4,nt,56.7*,nt
CCCCN(CCCC)c1ccc(C(=O)c2ccccc2C(=O)O)c(O)c1,-41.3,3.9,34.1*,-1.1
SMILES,BB579 growth dn,PostGolgi ctrl,Yeast life ext,PostGolgi yeast
Cc1nc2nc(-c3ccc(Cl)cc3)[nH]n2c(=O)c1C,-0.2,10.8,-25.8,1.4
COCCN(Cc1cc2cc(C)cc(C)c2nc1Cl)C(=O)Nc1ccccc1,-74.9,35.4*,-4.3,-1.7
COc1ccc(CCN2C(=O)C(O)=C(C(=O)c3ccco3)C2c2cccs2)cc1OC (configuration not stated),-33.4,11.8,83.1*,2.0
CCCCCCn1c(=O)c(-c2ccccc2)c(O)c2ccccc21,34.2,37.6*,-1.0,-5.3
Cc1cc(NC(=O)c2cc3nc(C4CC4)cc(C(F)(F)F)n3n2)no1,5.5,31.0*,-19.0,11.6
CCN(CC)c1nc2cc(OC)ccc2cc1C#N,-10.2,-3.2,-26.3,38.7*
O=C(CSCC(=O)N1CCCCC1)Nc1nc(-c2cccs2)cs1,4.6,20.1,-7.3,-2.4
COc1ccc(S(=O)(=O)N2CCN(CC(=O)Nc3ccc(C)c(F)c3)CC2)cc1,-48.6,-1.0,-13.1,2.2
CN1C(=O)CSc2ccc(NC(=O)NCCC3=CCCCC3)cc21,-30.4,-8.8,-12.0,1.7
Clc1ccc(Cn2cc(/C=N/n3cnnc3)c3ccccc32)cc1,10.3,42.3*,-21.0,-4.0
CCCCc1c(O)c2ccccc2n(CCCC)c1=O,-37.9,nt,-0.2,nt
Nc1cc(Cl)ccc1C(=O)OCC(=O)NC1CCS(=O)(=O)C1 (configuration not stated),-9.3,36.1*,-5.4,3.2
COC(=O)c1ccc(C(=O)OC)c(NC(=O)COC(=O)CC2CC3CCC2C3)c1 (configuration not stated),-29.9,33.0*,-8.9,1.4
COC(=O)c1sccc1NC(=S)N1CC(C)CC(C)C1 (configuration not stated),-24.8,3.2,2.6,-2.1
CC1=C(C#N)c2nc(N)c(C#N)c(C)c2/C1=C\c1ccc(C)cc1,-18.4,100.0*,30.8,103.7*
CCOC(=O)n1c(=O)n(Cc2ccccc2)c2ccccc21,-14.4,11.8,-3.3,12.5
Cc1ccc(C)c(N2CCN(S(=O)(=O)c3c(C)noc3/C=C/N(C)C)CC2)c1,-14.6,12.6,35.8*,0.3
CCOc1cccc2cc(-c3nnc(NCc4ccco4)s3)c(=O)oc12,-28.9,5.1,0.3,-9.2
Cc1cc(N=Cc2c(O)n(-c3ccc4c(c3)OCO4)c(=O)c3ccccc23)ccn1,-34.8,30.1*,-8.0,-0.3
COc1ccc(OCc2nnc(SCC(=O)NNC(=O)c3ccc(C)cc3)n2C)cc1,5.1,nt,6.4,nt
CC(C)N=C(NS(=O)(=O)c1ccccc1)C(Cl)(Cl)Cl,-27.6,nt,39.6*,nt
CCCc1cc(=O)[nH]c(SCC(=O)NC(=O)c2ccccc2)n1,-16.5,32.4*,-10.7,10.1
COc1cc(C(=O)NC2CCCc3ccccc32)ccc1OCC(=O)Nc1ccc(F)cc1 (configuration not stated),-32.2,nt,-2.0,nt
CCc1cc2c(=O)[nH]c(-c3ccccn3)nc2s1,78.3*,nt,-5.7,nt
Cc1cc(C)c(S(=O)(=O)c2ccccc2C)c(OCC(C)(C)C)n1,-47.0,11.3,-2.4,-3.1
SMILES,BB579 growth dn,PostGolgi ctrl,Yeast life ext,PostGolgi yeast
COc1ccc(C2CC(c3ccc(Cl)cc3)n3nc(N)nc3N2)cc1 (configuration not stated),-20.2,-5.8,-7.2,-2.9
C/C(=N\Nc1ccc([N+](=O)[O-])cc1)c1cccc(N)c1,-64.5,5.4,-12.3,31.4*
O=C1c2ccccc2C(Nc2cccc(C(F)(F)F)c2)N1Cc1ccco1 (configuration not stated),-31.3,32.0*,-4.4,-0.8
Cc1ccc(CNC(=O)Cn2c(=O)oc3ccccc32)o1,-40.2,39.9*,-7.3,0.7
O=C(O)C1CCCCC1C(=O)Nc1ccccc1Cl (configuration not stated),6.8,-0.3,-10.8,-5.8
Nc1ccnc(Oc2ccc(F)cc2)c1,-18.5,nt,7.3,nt
